# aSyn 5UTR inh: 5' untranslated region of α-synuclein, MLPCN primary screen; alpha-synuclein 5'UTR reporter, inhibitor activity; hit rate 0.82% among 300,000; inhibition, % (tested at 7.5 µM); AID 1813; in the data active = inhibition above about 60%; inconclusive = no clear call, values can overlap the other calls;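 note: H4 neuroglioblastoma cells stably carrying SNCA 5'UTR luciferase fusion; 0% = DMSO wells and 100% = positive control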
# Jurkat NFkB inh: inhibitors of the PMA/ionomycin-induced NF-kB reporter in Jurkat cells; hit rate 0.53% among 330,000; PMA/ionomycin-induced NF-kB luciferase reporter, luminescence; inhibition, % at 4 µM; AID 435003; in the data active = inhibition above about 50%
# Hep lipid drop: hepatic lipid droplet formation modulation; AML12 mouse hepatocytes, oleate lipid droplets, BODIPY imaging; inhibition, % at 6.5 µM; hit rate 0.4% among 240,000; AID 1656;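 active = lipid droplet intensity inhibited by at least 50%, with more than 500 cells counted; inconclusive = wells with under 300 cells, treated as cytotoxic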
#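 Material: mouse AML12 hepatocyte cell line, fixed after treatment; Timing: compound with oleate, overnight; Technique: high-content imaging of BODIPY-stained droplets and DAPI nuclei; Probe or stimulus: oleate, 100 µM final; Dosing: compound at 6.5 µM only.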
# APP transl inh: APP translation inhibition | inhibition, % at 2 µM | hit rate 0.82% among 190,000 | SH-SY5Y APP 5'UTR-luciferase reporter, luminescence;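 active = inhibition above a set limit, derived from the sample mean plus 3 SD, cut at about 45% in these data; inconclusive = one replicate passes the limit while the other fails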
# 697 NFkB inh: inhibitors of the PMA/ionomycin-induced NF-kB reporter in 697 B cells; 697 B-cell NF-kB luciferase reporter, 16 h; inhibition, % at 4 µM; hit rate 0.33% among 330,000; in the data active = inhibition above about 35%
# TAG inh: inhibitors of triacylglycerol accumulation; inhibition, % at 12.5 µM; AID 651582; H9c2 cells, Nile Red lipid (TAG) fluorescence; cells loaded with 200 µM oleic acid; hit rate 0.66% among 230,000;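 active = pattern-corrected inhibition of lipid staining of at least 50% with the nuclear-stain viability signal not falling by more than 50%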;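 note: 0% = DMSO wells and 100% = triacsin C control wells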
# Jurkat NFkB conf: inhibitors of the PMA/ionomycin-induced NF-kB reporter in Jurkat cells, retest | shares compounds with Jurkat NFkB inh | Jurkat NF-kB luciferase, 16 h | inhibition, % at 4 µM | hit rate 27% among 2,700;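 active = inhibition reaching about 45% at 4 µM in either replicate, limit read from the data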;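 note: plate controls were PMA/ionomycin stimulated DMSO wells for no effect and unstimulated DMSO wells for full effect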
# Active calls of the source: *; ? = inconclusive; / = not tested or not shown. This is a sample that favours compounds with a hit; in the whole collection about 1.9% have one here.
SMILES,aSyn 5UTR inh,Jurkat NFkB inh,Hep lipid drop,APP transl inh,697 NFkB inh,TAG inh,Jurkat NFkB conf
CCN1C(=O)C(=Cc2cccc(OC)c2Oc2ccc([N+](=O)[O-])cc2[N+](=O)[O-])SC1=S,80.3*,68.5*,1.3,/,-152.1,/,5.0
COc1ccc(N(S(=O)(=O)c2ccccc2)S(=O)(=O)c2ccccc2)c(N)c1,-2.6,50.6*,/,/,-1.3,-7.5,3.9
O=C(NC1CC2CCCC(C1)N2C(=O)Nc1ccccc1)C1CC1 (stereo unspecified),2.5,4.9,2.1,/,12.8,/,/
CCc1ccccc1N(C)S(=O)(=O)c1ccc(-c2cc(C)no2)s1,-1.9,55.4*,0.4,/,-69.4,/,28.4
CCOc1ccccc1C1CC(=O)Nc2cc(C)c(C)cc21 (stereo unspecified),33.7,52.1*,-8.0,/,-53.1,11.1,38.5
CC(=O)c1cn(-c2ccc(Cl)cc2)c(=O)[nH]c1=O,10.7,8.6,-14.3,/,7.5,/,/
COc1ccc(C(=O)CCNc2ccc(F)cc2)cc1,-114.2,70.4*,6.6,/,-118.6,7.2,-27.4
CC[n+]1c(C)sc2c3ccsc3ccc21,-23.5,0.4,0.7,11.3,11.4,/,/
O=C(CN1C(=O)NC2(CCOc3ccccc32)C1=O)NCCc1ccccc1 (stereo unspecified),/,63.7*,/,/,-1.0,-6.8,13.6
CC(C)CNc1ncnc2c1ncn2[C@H]1CN(Cc2cccs2)C[C@@H](CO)O1,/,/,/,/,/,2.0,/
COCC(=O)Nc1c(C(=O)Nc2ccc3c(c2)OCCO3)oc2ccccc12,-72.2,-175.7,1.9,-195.4,-109.9,-5.4,-94.9
COc1ccc(OC)c(NC(=O)Nc2ccc(Cl)cc2)c1,-24.6,-16.8,-7.9,-19.9,-14.6,/,/
CCOc1ccccc1C1CC(=O)Nc2cc3c(cc21)OCCO3 (stereo unspecified),91.9*,69.9*,/,13.7,-4.8,/,56.9*
CC(C)(C)c1ccc(CC(=O)N2CCC2(C)C(=O)NCc2cccc3ccccc23)cc1 (stereo unspecified),/,/,/,/,/,-19.7,/
COc1ccc(C2(c3ccc(OC)cc3)NC(=O)N(CC(=O)Nc3ccc(C(=O)N(C)C)cc3)C2=O)cc1,4.7,-3.7,2.0,/,4.8,3.1,/
COc1ccc(CC(=O)Nc2cccc(-c3nnc(-c4cccc(C)c4)o3)c2)cc1OC,-187.4,50.6*,-24.2,-35.4,-82.9,/,60.6*
COc1ccc(C(=O)Nc2sc3c(c2C#N)CCN(C(C)=O)C3)cc1,-71.7,2.1,-7.9,-8.2,-2.3,9.0,/
O=C(/C=C/c1ccc([N+](=O)[O-])cc1)c1cccs1,-51.0,-9.8,-0.5,/,16.1,-25.2,/
COc1ccc2c(/C=C/c3cc[n+](C)cc3)c[nH]c2c1,7.4,15.5,16.2,/,-16.5,/,/
Clc1ccc(CSc2nncn2-c2ccc3c(c2)OCCO3)cc1,65.8*,57.7*,-46.7,/,-46.1,5.1,44.2
Cc1cc(N2CCC(C)CC2)nc(NCc2ccccc2)n1,-9.4,53.3*,/,9.4,-27.6,/,4.2
CC(C)NC(=O)NC(=O)COc1ccc(Br)cc1Br,-11.1,-204.8,-15.1,-203.4,-205.5,1.4,-93.8
CCC(C(=O)Nc1ccc(C(=O)O)cc1NC(=O)C(CC)c1ccccc1)c1ccccc1 (stereo unspecified),4.0,-15.4,/,/,-20.6,16.4,/
O=C(N/N=C(\c1ccccc1)c1cccnc1)c1cccc(F)c1,80.4*,52.4*,-19.8,/,-10.2,28.3,54.9*
CCc1ccc(N2C(=O)C(Cl)=C(Nc3ccc(C(=O)N4CCCC4)cc3)C2=O)cc1,/,82.5*,/,/,-117.2,17.8,87.8*
SMILES,aSyn 5UTR inh,Jurkat NFkB inh,Hep lipid drop,APP transl inh,697 NFkB inh,TAG inh,Jurkat NFkB conf
N#C/C(=N\Nc1ccccc1[N+](=O)[O-])C(=N)N1CCCCC1,-111.5,-183.9,2.5,-175.7,-118.7,7.4,-75.1
COC(=O)C1C(=O)c2c([nH]c(C(=O)OC3CCCCC3)c2C)CC1C (stereo unspecified),-178.3,-163.2,2.5,-123.7,-168.8,/,-93.3
COc1ccccc1CNC(=O)c1csc(Cc2ccc(Cl)cc2)n1,25.2,71.0*,/,-9.4,0.5,-32.7,18.1
CCCc1cc(N2CCN(c3ccccn3)CC2)n2nc(C)c(-c3ccccc3)c2n1,-14.7,-1.3,/,-0.2,7.7,47.8,/
Cc1ccc(NC(=O)c2ccc(C)cc2)cc1,-6.4,-155.8,/,/,-191.0,-4.6,-77.7
Cc1c(C(=O)NC2=NCCS2)oc2ccccc12,-62.0,-168.6,0.6,-106.1,-123.1,/,-96.5
CN(CC(=O)Nc1c(Cl)cccc1Cl)C(=O)C1=COCCO1,9.5,9.4,/,/,11.3,0.6,/
c1ccc(-c2cc(-c3ccccc3)on2)cc1,-152.5,-208.6,11.9,/,-205.8,-5.3,-150.9
Cc1ccc(C(=O)NCC(=O)OCC(=O)NC(C)C2CC3CCC2C3)cc1 (stereo unspecified),/,-7.3,/,/,3.6,6.2,/
Oc1ccccc1C1NN=C(c2ccccc2)S1 (stereo unspecified),-80.1,-174.8,-13.0,/,-214.1,18.7,-121.2
C=C1C(=O)[C@@]23[C@H](O)C[C@@H]4C(C)(C)CC[C@H](O)[C@@]4(C)[C@@H]2CC[C@@H]1[C@H]3O,17.6,71.4*,-6.3,83.8*,-99.3,13.5,37.0
Cc1cccc(N2CCN(C(=O)c3c(-c4ccccc4)noc3C)CC2)c1C,64.6*,68.3*,-29.0,/,-51.0,29.1,40.7
O=S1(=O)c2ccccc2N=NN1Cc1ccc(Cl)c(Cl)c1,12.6,0.7,-0.4,/,-4.9,/,/
Cc1cccc(C)c1NC(=O)COC(=O)c1cccnc1,17.8,-3.4,-10.0,-9.5,20.0,-14.2,/
COc1cc2sc3ccc(-c4ccc(N(C)C)nc4)cc3c(=O)c2cc1OC,-141.4,-159.4,/,/,-161.5,/,-78.9
O=C(Nc1nc2ccc(S(=O)(=O)N3CCCC3)cc2s1)C1CCCCC1,72.5*,62.3*,-0.8,76.9*,-20.4,/,58.2*
O=C(Nc1ccc(Cl)c(Cl)c1)c1ccccc1,/,-188.0,/,/,-126.0,-11.6,-92.8
COC(=O)CC1C(=O)NCCN1C(=S)Nc1ccc(F)cc1 (stereo unspecified),11.9,-8.4,2.5,/,12.9,3.6,/
Cc1cc(C(=O)NCCN2C(=O)S/C(=C\c3cccs3)C2=O)ccc1[N+](=O)[O-],-23.6,4.5,8.4,-17.1,6.3,-9.8,/
COc1cccc(-c2cc(C(=O)NC3CCCC3)no2)c1,-115.1,-200.1,-1.5,-17.6,-151.0,/,-72.3
COc1ccc(-c2ccc(C(=O)Nc3cccc(C(F)(F)F)c3)c3occc23)c(C)c1,/,/,/,/,/,34.7,/
COc1ccc(-n2nc3ccc(N)cc3n2)cc1,/,/,/,/,/,11.2,/
Fc1cccc(F)c1CSc1nc2ccccc2[nH]1,-126.6,-170.1,-1.7,-155.7,-187.3,2.5,-136.4
O=C(Cc1n[nH]c(=O)c2ccccc12)OCC(=O)c1ccc(F)cc1,-1.2,-3.3,/,/,21.0,-10.0,/
Cc1nc2cc(-c3ccccc3)nn2c(C)c1CCC(=O)N1CCN(c2ccccn2)CC1,/,/,/,22.7,/,/,/
COc1cc(Cl)c(C)cc1NC(=O)COc1ccc(C)nc1[N+](=O)[O-],/,-94.5,/,/,-82.3,-6.0,/
